Calls of active or inactive are those of the source. No cut-off for these calls is given here.
Legend:
[1] = system: SK-MEL-5; assay: Growth inhibition of human SK-MEL-5 cells; assay type: functional
Outline: (§1)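 Tested at the NCI in its human disease-oriented in vitro screen of 60 tumour cell lines, following the Monks et al. methods. Activity is expressed as GI50, given as log molar values.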

[2] = system: COLO 205; assay: Growth inhibition of human COLO205 cells; assay type: functional
[3] = system: MDA-MB-231; assay: Growth inhibition of human MDA-MB-231 cells; assay type: functional
[4] = system: M14; assay: Growth inhibition of human M14 cells; assay type: functional
[5] = system: MDA-N; assay: Growth inhibition of human MDA-N cells; assay type: functional
[6] = system: IGROV-1; assay: Growth inhibition of human IGROV1 cells; assay type: functional
[7] = system: ACHN; assay: Growth inhibition of human ACHN cells; assay type: functional
[8] = system: SK-OV-3; assay: Growth inhibition of human SK-OV-3 cells; assay type: functional; outline: as §1
[9] = system: OVACR5; assay: (§2) Growth inhibition of human OVACR5 cells; assay type: functional
[10] = system: UACC-257; assay: Growth inhibition of human UACC257 cells; assay type: functional; outline: as §1
[11] = system: HOP-18; assay: Growth inhibition of human HOP18 cells; assay type: functional
[12] = system: SW-620; assay: Growth inhibition of human SW620 cells; assay type: functional; outline: as §1
[13] = system: SF-268; assay: Growth inhibition of human SF268 cells; assay type: functional; outline: as §1
[14] = system: MOLT-4; assay: Growth inhibition of human MOLT4 cells; assay type: functional
[15] = system: LXFL 529; assay: (§3) Growth inhibition of human LXFL529 cells; assay type: functional
[16] = system: M19-MEL; assay: Growth inhibition of human M19-MEL cells; assay type: functional
[17] = system: XF498; assay: Growth inhibition of human XF498 cells; assay type: functional; outline: as §1
[18] = system: SK-MEL-28; assay: Growth inhibition of human SK-MEL-28 cells; assay type: functional; outline: as §1
[19] = system: CAKI-1; assay: Growth inhibition of human CAKI1 cells; assay type: functional
[20] = system: RPMI8266; assay: (§4) Growth inhibition of human RPMI8266 cells; assay type: functional
[21] = system: DMS-273; assay: Growth inhibition of human DMS273 cells; assay type: functional
[22] = system: SNB-19; assay: Growth inhibition of human SNB19 cells; assay type: functional; outline: as §1
[23] = system: KM12; assay: Growth inhibition of human KM12 cells; assay type: functional
[24] = system: SR; assay: Growth inhibition of human SR cells; assay type: functional; outline: as §1
[25] = system: DLD-1; assay: Growth inhibition of human DLD1 cells; assay type: functional
[26] = system: NCI-H226; assay: Growth inhibition of human NCI-H226 cells; assay type: functional
[27] = system: KM-20L2; assay: Growth inhibition of human KM20L2 cells; assay type: functional
[28] = system: HOP-62; assay: Growth inhibition of human HOP62 cells; assay type: functional
[29] = system: HCT-15; assay: Growth inhibition of human HCT15 cells; assay type: functional
[30] = system: TK-10; assay: Growth inhibition of human TK10 cells; assay type: functional; outline: as §1
[31] = system: HCC 2998; assay: Growth inhibition of human HCC2998 cells; assay type: functional
[32] = system: A549; assay: Growth inhibition of human A549 cells; assay type: functional
[33] = system: T47D; assay: Growth inhibition of human T47D cells; assay type: functional; outline: as §1
[34] = system: DMS144; assay: (§5) Growth inhibition of human DMS144 cells; assay type: functional
[35] = system: SK-MEL-2; assay: Growth inhibition of human SK-MEL-2 cells; assay type: functional; outline: as §1
[36] = system: UACC-62; assay: Growth inhibition of human UACC62 cells; assay type: functional; outline: as §1
[37] = system: SF-295; assay: Growth inhibition of human SF295 cells; assay type: functional; outline: as §1
[38] = system: NCI-H322M; assay: Growth inhibition of human NCI-H322M cells; assay type: functional
[39] = system: A498; assay: Growth inhibition of human A498 cells; assay type: functional
[40] = system: HT-29; assay: Growth inhibition of human HT29 cells; assay type: functional
[41] = system: UO-31; assay: Growth inhibition of human UO31 cells; assay type: functional; outline: as §1
[42] = system: OVACR3; assay: (§6) Growth inhibition of human […] cells; assay type: functional
[43] = system: 786-0; assay: Growth inhibition of human 786-0 cells; assay type: functional
[44] = system: MCF7; assay: Growth inhibition of human MCF7 cells; assay type: functional
[45] = system: NCI-H460; assay: Growth inhibition of human NCI-H460 cells; assay type: functional
[46] = system: K562; assay: Growth inhibition of human K562 cells; assay type: functional
[47] = system: U-251; assay: Growth inhibition of human U251 cells; assay type: functional; outline: as §1
[48] = system: BT-549; assay: Growth inhibition of human BT549 cells; assay type: functional
[49] = system: PC-3; assay: Growth inhibition of human PC3 cells; assay type: functional
[50] = system: Malme-3M; assay: Growth inhibition of human MALME-3M cells; assay type: functional
[51] = system: OVACR8; assay: (§7) Growth inhibition of human OVACR8 cells; assay type: functional
[52] = system: SNB-75; assay: Growth inhibition of human SNB75 cells; assay type: functional; outline: as §1
[53] = system: SF-539; assay: Growth inhibition of human SF539 cells; assay type: functional; outline: as §1
[54] = system: DU-145; assay: Growth inhibition of human DU145 cells; assay type: functional
[55] = system: HOP-92; assay: Growth inhibition of human HOP92 cells; assay type: functional
[56] = system: MDA-MB-435; assay: Growth inhibition of human MDA-MB-435 cells; assay type: functional
[57] = system: NCI/ADR-RES; assay: (§8) Growth inhibition of human MCF7/ADR-RES cells; assay type: functional
[58] = system: LOX IMVI; assay: Growth inhibition of human LOX IMVI cells; assay type: functional
[59] = system: EKVX; assay: Growth inhibition of human EKVX cells; assay type: functional
[60] = system: RXF 393; assay: Growth inhibition of human […] cells; assay type: functional
[61] = system: CCRF-CEM; assay: Growth inhibition of human CCRF-CEM cells; assay type: functional
[62] = system: SN12C; assay: Growth inhibition of human SN12C cells; assay type: functional; outline: as §1
[63] = system: NCI-H522; assay: Growth inhibition of human NCI-H522 cells; assay type: functional
[64] = system: HCT-116; assay: Growth inhibition of human HCT116 cells; assay type: functional
[65] = system: Hs-578T; assay: Growth inhibition of human HS578T cells; assay type: functional
[66] = system: OVACR4; assay: (§9) Growth inhibition of human OVACR4 cells; assay type: functional
[67] = system: HL-60(TB); assay: (§10) Growth inhibition of human HL60(TB) cells; assay type: functional
[68] = system: NCI-H23; assay: Growth inhibition of human NCI-H23 cells; assay type: functional
[69] = as §2; assay type: functional; settings: read-out: pLC50 (the source's name) (converted)
[70] = as §3; assay type: functional; settings: LXFL 529
[71] = as §4; assay type: functional; settings: read-out: pLC50 (the source's name) (converted)
[72] = as §5; assay type: functional
[73] = as §6; assay type: functional; settings: read-out: pLC50 (the source's name) (converted)
[74] = as §7; assay type: functional; settings: read-out: pLC50 (the source's name) (converted)
[75] = as §8; assay type: functional; settings: NCI/ADR-RES, read-out: pLC50 (the source's name) (converted)
[76] = as §9; assay type: functional; settings: read-out: pLC50 (the source's name) (converted)
[77] = as §10; assay type: functional, HL-60(TB); settings: HL-60, read-out: pLC50 (the source's name) (converted)
[78] = read-out: pLC50 (the source's name) (converted)

Compound: Cc1cc2c([nH]c3ccccc32)c2c1OC(C)(C)[C@H]1[C@H]3CC(C)(C)Oc4c(C)cc5c6ccccc6n(c5c43)[C@@H]21
- Activity [1]: inactive
- Activity [2]: inactive
- Activity [3]: inactive
- Activity [4]: inactive
- Activity [5]: inactive
- Activity [6]: inactive
- Activity [7]: inactive
- Activity [8]: inactive
- Activity [9]: inactive
- Activity [10]: inactive
- Activity [11]: inactive
- Activity [12]: inactive
- Activity [13]: inactive
- Activity [14]: inactive
- Activity [15]: inactive
- Activity [16]: inactive
- Activity [17]: inactive
- Activity [18]: inactive
- Activity [19]: inactive
- Activity [20]: inactive
- Activity [21]: inactive
- Activity [22]: inactive
- Activity [23]: inactive
- Activity [24]: inactive
- Activity [25]: inactive
- Activity [26]: inactive
- Activity [27]: inactive
- Activity [28]: inactive
- Activity [29]: inactive
- Activity [30]: inactive
- Activity [31]: inactive
- Activity [32]: inactive
- Activity [33]: inactive
- Activity [34]: inactive
- Activity [35]: inactive
- Activity [36]: inactive
- Activity [37]: inactive
- Activity [38]: inactive
- Activity [39]: inactive
- Activity [40]: inactive
- Activity [41]: inactive
- Activity [42]: inactive
- Activity [43]: inactive
- Activity [44]: inactive
- Activity [45]: inactive
- Activity [46]: inactive
- Activity [47]: inactive
- Activity [48]: inactive
- Activity [49]: inactive
- Activity [50]: inactive
- Activity [51]: inactive
- Activity [52]: inactive
- Activity [53]: inactive
- Activity [54]: inactive
- Activity [55]: inactive
- Activity [56]: inactive
- Activity [57]: inactive
- Activity [58]: inactive
- Activity [59]: inactive
- Activity [60]: inactive
- Activity [61]: inactive
- Activity [62]: inactive
- Activity [63]: inactive
- Activity [64]: inactive
- Activity [65]: inactive
- Activity [66]: inactive
- Activity [67]: inactive
- Activity [68]: inactive

Compound: C=C(C)C1CC2(C)CC1c1c(c(C)cc3c1[nH]c1ccccc13)O2 (stereo unspecified)
- CC50 [1, 78]: > 25.1 µM
- LC50 [2]: > 25.1 µM
- CC50 [3, 78]: > 25.1 µM
- CC50 [4, 78]: > 25.1 µM
- CC50 [5, 78]: > 25.1 µM
- CC50 [6, 78]: > 25.1 µM
- CC50 [7, 78]: > 25.1 µM
- CC50 [8, 78]: > 25.1 µM
- CC50 [69]: > 25.1 µM
- CC50 [10, 78]: > 25.1 µM
- CC50 [11, 78]: > 25.1 µM
- LC50 [12]: > 25.1 µM
- LC50 [13]: > 25.1 µM
- LC50 [14]: > 25.1 µM
- LC50 [70]: > 25.1 µM
- CC50 [16, 78]: > 25.1 µM
- CC50 [17, 78]: > 25.1 µM
- CC50 [18, 78]: > 25.1 µM
- CC50 [19, 78]: > 25.1 µM
- CC50 [71]: > 25.1 µM
- LC50 [21]: > 25.1 µM
- CC50 [22, 78]: > 25.1 µM
- CC50 [23, 78]: > 25.1 µM
- LC50 [24]: > 25.1 µM
- LC50 [25]: > 25.1 µM
- LC50 [26]: > 25.1 µM
- CC50 [27, 78]: > 25.1 µM
- LC50 [28]: > 25.1 µM
- CC50 [29, 78]: > 25.1 µM
- CC50 [30, 78]: > 25.1 µM
- LC50 [31]: > 25.1 µM
- LC50 [32]: > 25.1 µM
- LC50 [33]: > 25.1 µM
- LC50 [72]: > 25.1 µM
- CC50 [35, 78]: > 25.1 µM
- CC50 [36, 78]: > 25.1 µM
- CC50 [37, 78]: > 25.1 µM
- LC50 [38]: > 25.1 µM
- CC50 [39, 78]: > 25.1 µM
- LC50 [40]: > 25.1 µM
- CC50 [41, 78]: > 25.1 µM
- CC50 [73]: > 25.1 µM
- CC50 [43, 78]: > 25.1 µM
- CC50 [44, 78]: > 25.1 µM
- LC50 [45]: > 25.1 µM
- LC50 [46]: > 25.1 µM
- CC50 [47, 78]: > 25.1 µM
- LC50 [48]: > 25.1 µM
- CC50 [49, 78]: > 25.1 µM
- CC50 [50, 78]: > 25.1 µM
- CC50 [74]: > 25.1 µM
- CC50 [52, 78]: > 25.1 µM
- CC50 [53, 78]: > 25.1 µM
- CC50 [54, 78]: > 25.1 µM
- CC50 [55, 78]: > 25.1 µM
- LC50 [56]: > 25.1 µM
- CC50 [75]: > 25.1 µM
- CC50 [58, 78]: > 25.1 µM
- CC50 [59, 78]: > 25.1 µM
- CC50 [60, 78]: > 25.1 µM
- LC50 [61]: > 25.1 µM
- CC50 [62, 78]: > 25.1 µM
- CC50 [63, 78]: > 25.1 µM
- CC50 [64, 78]: > 25.1 µM
- CC50 [65, 78]: > 25.1 µM
- CC50 [76]: > 25.1 µM
- CC50 [77]: > 25.1 µM
- LC50 [68]: > 25.1 µM

— ChEMBL document CHEMBL1142636 (2000)
